Measured values of several laboratories.
TACR2: Substance-K receptor (TACR2, Homo sapiens, UniProt P21452)
HTR1D: 5-hydroxytryptamine receptor 1D (HTR1D, Homo sapiens, UniProt P28221)
HDAC8: Histone deacetylase 8 (HDAC8, Homo sapiens, UniProt Q9BY41)
ALOX5: Polyunsaturated fatty acid 5-lipoxygenase (ALOX5, Homo sapiens, UniProt P09917)

O=C1N=C(N2CCCCN2)S/C1=C\c1ccc(F)cc1O — inhibition (TACR2; ligand displacement, radioligand; 10 µM): < 10%
CCN(CC)c1ccc(C2Nc3ccc(C(=O)c4ccccc4)cc3NC3=C2C(=O)CC(C)(C)C3)cc1 (stereo not shown) — inhibition (HTR1D; ligand displacement, radioligand; 10 µM): 25%
CC(=O)O[C@@H]1c2c(ccc3ccc(=O)oc23)OC(C)(C)[C@@H]1OC(=O)C1(C)OC1C (stereo partly shown) — inhibition (HDAC8; enzyme activity, inhibitor; 10 µM): 43.5%
COc1cc(NC(C)=O)c(Cl)cc1C(=O)Nc1nccs1 — inhibition (TACR2; cell-free assay; 10 µM): 20%
CCn1ccc(=S)c(O)c1C — inhibition (ALOX5; enzyme activity, inhibitor, fluorescence; 1 mM): > 70%
COc1ccc(Cc2nnc(NS(=O)(=O)c3cccc4ccccc34)s2)cc1 — inhibition (Glutathione hydrolase 1 proenzyme (Homo sapiens, UniProt P19440); enzyme activity in cells, inhibitor; NIH3T3; 100 µM): 59%
CCN1CCN(Cc2ccc(NC(=O)c3ccc(C)c(Oc4ccnc5[nH]ccc45)c3)cc2C(F)(F)F)CC1 — inhibition (Mitogen-activated protein kinase kinase kinase 4 (MAP3K4, Homo sapiens, UniProt Q9Y6R4); target engagement in cells, inhibitor, chemoproteomics; A-375; 50 nM): -20.3%
Cc1occc(=S)c1O — inhibition (ALOX5; enzyme activity, inhibitor, fluorescence; 1 mM): > 70%
COc1ccc(CCCn2ncc3c2nc(N)n2nc(-c4ccco4)nc32)cc1 — inhibition (Adenosine receptor A3 (Mus musculus, UniProt Q61618); ligand displacement, radioligand; 10 µM, cell membranes): 6%
N#Cc1cc(Cn2c(N3CCCC3)nc3ccccc32)ccc1F — inhibition (HTR1D; cell-free assay; 10 µM): -36.9%
O=C(/C=C/c1ccc(O)c(O)c1)O[C@@H]1C[C@](O)(C(=O)O)C[C@@H](O)[C@H]1O — inhibition (HDAC8; enzyme activity, inhibitor; 10 µM): 58.2%
COc1cc(Cl)c(C(=O)N[C@@H](CN[C@H]2CC[C@@H](N)CC2)Cc2ccc(C#N)cc2)cc1-c1ccc(CN[C@H](C)c2ccc(C)cc2)o1 — inhibition (Somatostatin receptor type 4 (SSTR4, Homo sapiens, UniProt P31391); calcium signal, antagonist; 10 µM): 12%
O=c1c(O[C@@H]2O[C@H](CO)[C@@H](O)[C@H](O)[C@H]2O)c(-c2ccc(O)cc2)oc2cc(O)cc(O)c12 — inhibition (HDAC8; enzyme activity, inhibitor; 10 µM): 14.8%
Oc1cccc(Nc2nc(-c3ccc(F)cc3F)cs2)c1 — inhibition (TACR2; cell-free assay; 10 µM): 31.5%
O=c1occcc1O — inhibition (ALOX5; enzyme activity, inhibitor, fluorescence; 1 mM): > 70%
O=c1cc(-c2ccc(O)c(O)c2)oc2cc(O)cc(O)c12 — inhibition (HDAC8; enzyme activity, inhibitor; 10 µM): 67.2%
